Source: PubChem (Broad Institute)
This is a sample that favours compounds with a hit; in the whole collection about 2.8% have one here.
DENV2 CPE – inhibitors of DENV2 cytopathic effect, primary screen, cell-based, plate reader, single concentration; DENV2-infected cells, cytopathic effect rescue; CPE inhibition, % at 9.99 µM; hit rate 1.7% among 350,000; AID 651640, 2012; in the data active means CPE inhibition above about 20%, passing the limit was not always enough; inconclusive means no clear call, values can overlap the other calls; tested in BHK-21 cells;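 further: 0% = median of neutral control wells and 100% = median of positive control wells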
SIRT5 inh – SIRT5 desuccinylase inhibitors, primary screen, biochemical, fluorescence imaging, single point, set 5 | Purified SirT5, succinyl-peptide AMC, trypsin-coupled fluorescence | inhibition, % at 15 µM | hit rate 1.1% among 330,000 | AID 652115, 2013; in the data active means inhibition above about 15%; inconclusive means no clear call, values can overlap the other calls
E-selectin induc – E-selectin induction in HUVECs, primary screen, imaging, HUVEC, immunofluorescence imaging, single point. P16581. normalized: neutral wells 0, TNF-alpha wells 100. activation, % at 7.58 µM. hit rate 0.37% among 260,000. AID 686992, 2013;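 active means mean E-selectin-positive cell signal at least 10% of the positive control, reached in at least 60% of replicates, without over 20% cell loss; inconclusive means no rule given, readout overlaps actives, possibly toxicity-flagged; inactive means the rest, including those meeting only one limit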
Target sequence (P16581 whole entry, looked up): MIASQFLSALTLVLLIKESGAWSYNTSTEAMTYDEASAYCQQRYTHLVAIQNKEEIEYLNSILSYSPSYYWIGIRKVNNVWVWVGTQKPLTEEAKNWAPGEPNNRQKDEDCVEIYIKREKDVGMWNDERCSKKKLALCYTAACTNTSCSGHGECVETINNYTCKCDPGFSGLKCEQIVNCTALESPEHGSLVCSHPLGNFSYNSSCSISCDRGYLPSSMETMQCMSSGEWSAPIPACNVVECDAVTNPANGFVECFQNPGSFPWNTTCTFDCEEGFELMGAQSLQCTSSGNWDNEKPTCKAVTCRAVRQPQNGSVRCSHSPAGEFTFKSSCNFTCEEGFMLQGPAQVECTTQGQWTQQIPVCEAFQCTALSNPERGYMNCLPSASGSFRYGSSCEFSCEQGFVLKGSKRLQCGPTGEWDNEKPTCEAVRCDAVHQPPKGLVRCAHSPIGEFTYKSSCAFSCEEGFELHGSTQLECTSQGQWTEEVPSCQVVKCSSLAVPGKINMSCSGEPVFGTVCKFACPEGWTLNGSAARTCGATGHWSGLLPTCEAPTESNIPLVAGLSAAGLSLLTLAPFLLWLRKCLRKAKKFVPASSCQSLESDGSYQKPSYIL
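System: HUVEC / Compound: single concentration / Signal: immunofluorescence imaging / Read-out: percent E-selectin-positive cells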
Starred values were filed as active, the others as inactive; ? = inconclusive; nt = not tested or not shown; ! = repeats disagree.

SMILES | DENV2 CPE | SIRT5 inh | E-selectin induc
C[C@@H]1CCCCO[C@@H](CN(C)C(=O)C2CCCCC2)[C@H](C)CN([C@@H](C)CO)C(=O)c2cc(NS(=O)(=O)c3ccc(Cl)cc3)ccc2O1 | 2 | -1 | 0
Cc1ccccc1C(=O)N1CCN(S(=O)(=O)c2cccs2)CC1 | 0 | -2 | 0
COc1ccc(Nc2ccc([N+](=O)[O-])cn2)cc1 | -2 | 2 | nt
COc1cccc(CNC(=O)C[C@H]2C=C[C@H](NC(=O)C3CCOCC3)[C@H](CO)O2)c1 | 1 | 6 | 0
COc1ccccc1/C=C/C(=O)c1ccccc1 | -5 | -5 | 0
CCN1[C@@H]2c3ccc(C4=CCCCC4)c(=O)n3C[C@H]1[C@H](CO)[C@H]2C(=O)N1CCCCC1 | -7 | -28 | 0
CCC(=O)N1CCC2(CC1)CN(C(=O)Cc1ccccc1)[C@@H](CO)c1c2c2ccc(OC)cc2n1C | 1 | 4 | 0
CC(C)NC(=O)Nc1ccc2c(c1)C(=O)N([C@@H](C)CO)C[C@@H](C)[C@@H](CN(C)C(=O)Nc1ccc3c(c1)OCO3)O2 | 7 | 1 | 0
Cc1ccc2nc(NC(=O)CN3CCN(c4ccccn4)CC3)sc2c1 | 10 | 0 | nt
CO[C@H]1CN(C)C(=O)c2cc(NC(=O)C3CC3)ccc2OC[C@@H](C)N(C(=O)Cc2ccccn2)C[C@@H]1C | 16 | -4 | 1
COc1ccccc1NCC(=O)N/N=C(\C)c1ccc(Br)s1 | 23* | -3 | nt
O=C(NC1CCCC1)N1CCCCN2[C@H](C1)[C@H](c1ccc(/C=C/c3ccccc3)cc1)[C@@H]2CO | -24 | 28* | -1
C[C@@H]1CN([C@@H](C)CO)C(=O)c2cc(NS(=O)(=O)c3cccs3)ccc2O[C@@H](C)CCCCO[C@H]1CN(C)Cc1ccc(C(F)(F)F)cc1 | 0 | 15 | 0
COCCN(C[C@@H]1[C@@H](c2ccccc2)[C@@H](CO)N1C(C)=O)C(=O)c1ccncc1 | -4 | 0 | 0
CCCN(C)C[C@H]1Oc2ncc(-c3cccc(C(=O)N(C)C)c3)cc2C(=O)N([C@H](C)CO)C[C@@H]1C | 17 | 3 | 2
COc1cccc(OCc2cc(C(=O)N(C)CCC3CCCCO3)no2)c1 (centres undefined) | 39* | -3 | 0
C[C@@H]1CN([C@H](C)CO)C(=O)c2cc(NS(=O)(=O)c3ccc(F)cc3)ccc2O[C@@H](C)CCCCO[C@@H]1CN(C)CC1CCCCC1 | 8 | 19* | 0
CN1C(=O)c2cc(NS(C)(=O)=O)ccc2OC[C@@H]2O[C@H](CC(=O)NCc3ccc(-c4ccccc4)cc3)CC[C@@H]21 | 0 | 1 | 65*
CCC(=O)N1CCCCN2[C@H](C1)[C@H](c1ccc(-c3cccc(C#N)c3)cc1)[C@@H]2CO | 1 | 2 | 0
C[C@H]1CN([C@@H](C)CO)C(=O)c2cccc(NC(=O)Nc3ccc(C(F)(F)F)cc3)c2O[C@H]1CN(C)Cc1ccncc1 | -5 | 0 | -4
CC(C)c1onc(C(=O)N2CCOCC2)c1[N+](=O)[O-] | -9 | -4 | nt
Cc1ccc(S(=O)(=O)N(C)C[C@H]2OCCCC[C@H](C)Oc3ccc(NS(=O)(=O)c4ccc(F)cc4)cc3C(=O)N([C@H](C)CO)C[C@H]2C)cc1 | 0 | 25* | 0
C[C@H](CO)N1C[C@H](C)[C@@H](CN(C)Cc2ccc(C(F)(F)F)cc2)Oc2ccc(NC(=O)CCCCCC(=O)Nc3ccccc3N)cc2CC1=O | 13 | 2 | 0
C[C@@H]1CN([C@H](C)CO)C(=O)c2cc(NC(=O)C3CCCCC3)ccc2O[C@@H](C)CCCCO[C@H]1CN(C)C(=O)Nc1ccc(C(F)(F)F)cc1 | -1 | -3 | 0
C[C@H]1CN([C@@H](C)CO)C(=O)Cc2cc(NS(=O)(=O)c3ccc(Cl)cc3)ccc2O[C@@H]1CN(C)Cc1ccc(-c2ccccc2)cc1 | nt | nt | 1
SMILES | DENV2 CPE | SIRT5 inh | E-selectin induc
COc1ccc(S(=O)(=O)N(C)C[C@@H]2OCc3cnnn3CCCC(=O)N([C@H](C)CO)C[C@H]2C)cc1 | 5 | 0 | 0
CCOc1ccc(CCN2C(=O)C(=O)N([C@@H](Cc3ccccc3)CN3CCC[C@H]3CN3C(=O)C(=O)NC[C@@H]3Cc3ccc(O)cc3)C[C@@H]2CC(C)C)cc1 | ? | -2 | 0
C[C@H]1CN([C@@H](C)CO)C(=O)c2cc(C#CCN(C)C)cnc2O[C@@H]1CN(C)S(=O)(=O)c1ccccc1 | -4 | -1 | 0
O=C1C(Cl)=C(N2CCCCCC2)C(=O)N1c1ccc(Cl)cc1 | 76* | 0 | 0
C/C=C/c1ccc2c(c1)[C@H]1[C@H](CCN1S(=O)(=O)c1ccccc1)[C@H](CO)N2 | -6 | -2 | 0
CN(C)C(=O)C[C@H]1CC[C@@H]2[C@H](COC[C@@H](O)CN2C(=O)c2ccncc2)O1 | 0 | 16* | 0
O=C(C[C@H]1C=C[C@@H](NC(=O)C2CCC2)[C@@H](CO)O1)NCCCN1CCOCC1 | 9 | 0 | 0
Clc1cccc(Cc2c(-c3cccc(Br)c3)nc3ccc(Cl)cn23)c1 | -2 | -1 | 0
Nc1c(C(=O)N/N=C/c2ccc([N+](=O)[O-])cc2)cnn1-c1ccccc1 | 46* | -5 | nt
COc1ccc(S(=O)(=O)N[C@H]2CC[C@H](CCNC(=O)c3ccccc3F)O[C@H]2CO)cc1 | 7 | -4 | 1
COc1ccc(C(=O)NCC(=O)N/N=C/c2c(C)[nH]c3ccccc23)cc1 | 2 | -2 | nt
COc1ccc(NC(=O)c2c(F)cccc2F)cc1S(=O)(=O)Nc1ccc(Br)cc1 | 49* | 2 | nt
CC(C)(C)NC(=O)c1cccc(NC(=O)c2ccc3c(c2)C(=O)N(C(C)(C)C)C3=O)c1 | 44* | 2 | 1
C[C@H](CO)N1C[C@H](C)[C@@H](CN(C)C(=O)Cc2ccccn2)Oc2ncc(C#CC3CCCC3)cc2C1=O | -8 | 3 | 0
COc1ccc(S(=O)(=O)N(C)C[C@H]2OCCCC[C@H](C)Oc3ccc(NS(=O)(=O)c4ccc(F)cc4)cc3C(=O)N([C@@H](C)CO)C[C@H]2C)cc1 | -3 | 23* | 0
Cc1ccc(S(=O)(=O)N2CC[C@@H]3[C@H](CO)Nc4ccc(-c5ccccc5F)cc4[C@@H]32)cc1 | 147* | 7 | -1
O=C(Oc1ccccc1)c1ccccc1C(=O)Oc1ccccc1 | 27* | -3 | nt
Cc1cc(OCc2cc(C(=O)N(C)C(C)c3ccccn3)no2)cc(C)c1Cl (centres undefined) | 31* | 7 | nt
O=C(Nc1ccc2c(c1)OCCO2)C(c1ccncc1)n1c(=O)c(-c2ccco2)nc2ccccc21 (centres undefined) | 17 | nt | 0
